Results from ChEMBL document CHEMBL3853307, “Anti-inflammatory Effect of Methyl Gallate on Experimental Arthritis: Inhibition of Neutrophil Recruitment, Production of Inflammatory Mediators, and Activation of Macrophages” (J Nat Prod, 2016).
The source made the active and inactive calls. The rule behind the calls is not given here.

What was measured:
[1] = Cytotoxicity against mouse J774A.1 cells assessed as cell viability at 0.01 to 100 uM after 20 hrs by Alamar Blue assay relative to control; type: toxicity, J774.A1; conditions: read-out: Activity
Summary of the method: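 J774A.1 cells at 2.5 × 10^5 cells/well, 24 h pre-incubation at 37 °C, 5% CO2; fresh medium with or without Tween 20 (3%) or compound (0.01−100 μM), quadruplicate; 20 h incubation, then Alamar Blue added for 4 h; fluorescence read at ex 555/em 585 nm.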

[2] = tested on: Mus musculus; assay: Antiinflammatory activity in C57BL/6 mouse assessed as inhibition of zymosan-induced IL6 production in cell-free supernatant of knee joint synovial washes at 7 mg/kg, po administered 1 hr prior to zymosan challenge measured at 6 to 24 hrs by sandwich ELISA method; type: functional, organism-based
Summary of the method: (§1)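 Male C57BL/6 mice (18−22 g), fasted overnight, dosed orally (in filtered water, 200 μL) or i.p. 1 h before i.a. zymosan (500 μg in 25 μL saline) into left knee; contralateral knee got vehicle. Synovial cavity washed twice with 150 μL PBS/10 mM EDTA at 6 and 24 h; washes spun 400g 10 min, 4 °C. Cytokines measured by sandwich ELISA, LTB4/PGE2 by EIA (pg/mL); six mice/group, two experiments.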

[3] = tested on: Mus musculus; assay: Antiinflammatory activity in C57BL/6 mouse assessed as inhibition of zymosan-induced TNFalpha production in cell-free supernatant of knee joint synovial washes at 7 mg/kg, po administered 1 hr prior to zymosan challenge measured at 6 to 24 hrs by sandwich ELISA method; type: functional, organism-based; summary of the method: as §1
[4] = tested on: Mus musculus; assay: Antiinflammatory activity in C57BL/6 mouse assessed as inhibition of zymosan-induced IL-1beta production in cell-free supernatant of knee joint synovial washes at 7 mg/kg, po administered 1 hr prior to zymosan challenge measured at 6 to 24 hrs by sandwich ELISA method; type: functional, organism-based; summary of the method: as §1
[5] = tested on: J774.A1; assay: Antiinflammatory activity in mouse J774A.1 cells assessed as inhibition of zymosan and IFNgamma-induced nitric oxide production at 10 uM preincubated for 1 hr followed by zymosan and IFNgamma addition measured after 24 hrs by colorimetric Griess test; type: functional, cell-based
Summary of the method: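 J774A.1 macrophages (1 × 10^5/well, RPMI/10% FBS) adhered 24 h, preincubated 1 h with compound (0.1−10 μM) or dexamethasone (1 μM), then stimulated with zymosan (10 μg per 10^5 cells) and/or IFN-γ (25 U/mL) for 24 h. Supernatant IL-6 by sandwich ELISA; nitrite by Griess reaction at 540 nm. Quadruplicate wells, two experiments.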

[6] = tested on: Mus musculus; assay: Antiinflammatory activity in C57BL/6 mouse assessed as inhibition of zymosan-induced PGE2 production in cell-free supernatant of knee joint synovial washes at 7 mg/kg, po administered 1 hr prior to zymosan challenge measured at 6 to 24 hrs by immunosorbent assay; type: functional, organism-based; summary of the method: as §1
[7] = tested on: Mus musculus; assay: Antiinflammatory activity in C57BL/6 mouse assessed as inhibition of zymosan-induced synovial hyperplasia at 7 mg/kg, po administered 1 hr prior to zymosan challenge measured at 6 to 24 hrs by hematoxylin and eosin staining-based optical microscopy; type: functional, organism-based
Summary of the method: (§2)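 Mice dosed orally or i.p. 1 h before i.a. zymosan (500 μg/cavity) or saline. Whole knees taken at 6 and 24 h from six mice, fixed in 10% formalin 48 h, decalcified in 10% EDTA/PBS 1−2 weeks, paraffin-embedded. 5 μm sections H&E-stained and examined by light microscopy. Parameter scores summed into an arthritis index; means ± SEM, two experiments.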

[8] = tested on: Mus musculus; assay: Antiinflammatory activity in C57BL/6 mouse assessed as inhibition of zymosan-induced knee joint edema formation at 7 mg/kg, po administered 1 hr prior to zymosan challenge measured at 24 hrs relative to control; type: functional; conditions: C57BL/6, Knee joint
Summary of the method: (§3)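 Male C57BL/6 mice, fasted overnight, dosed orally (vehicle saline/water, 200 μL) or i.p. 1 h before zymosan (500 μg in 25 μL saline, i.a., left knee). Knee swelling measured as change in transverse diameter from basal by digital caliper (mm). Synovial washes (PBS/EDTA) counted on a particle counter; differentials from May-Grünwald-Giemsa cytospins, cells ×10^5/cavity. Sampled at 6 and/or 24 h; seven mice/group.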

[9] = tested on: Mus musculus; assay: Antiinflammatory activity in C57BL/6 mouse assessed as inhibition of zymosan-induced knee joint edema formation at 7 mg/kg, po administered 1 hr prior to zymosan challenge measured at 6 hrs relative to control; type: functional; conditions: C57BL/6, Knee joint; summary of the method: as §3
[10] = tested on: J774.A1; assay: Antiinflammatory activity in mouse J774A.1 cells assessed as inhibition of zymosan and IFNgamma-induced cytoplasmic calcium flux at 1 uM preincubated for 1 hr followed by zymosan and IFNgamma addition measured over 10 mins by FLIPR assay; type: functional, cell-based
Summary of the method: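 J774A.1 macrophages preincubated 1 h with HBSS or compound (1 μM), then stimulated with zymosan plus IFN-γ. Intracellular calcium followed over 600 s with a FLIPR Calcium Plus kit; mean signal from 360−600 s after stimulus used for analysis; quadruplicate wells.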

[11] = tested on: Mus musculus; assay: Antiinflammatory activity in C57BL/6 mouse assessed as inhibition of zymosan-induced mononuclear cells recruitment in synovial cavity at 0.7 to 70 mg/kg, po administered 1 hr prior to zymosan challenge measured after 6 to 24 hrs by Grunwald-Giemsa-stained cytospin smear; type: functional, organism-based
[12] = tested on: Mus musculus; assay: Antiinflammatory activity in C57BL/6 mouse assessed as inhibition of zymosan-induced infiltration of inflammatory cells into synovial tissue at 7 mg/kg, po administered 1 hr prior to zymosan challenge measured at 6 to 24 hrs by hematoxylin and eosin staining-based optical microscopy; type: functional, organism-based; summary of the method: as §2
[13] = tested on: Mus musculus; assay: Antiinflammatory activity in C57BL/6 mouse assessed as inhibition of zymosan-induced arthritis score at 7 mg/kg, po administered 1 hr prior to zymosan challenge measured at 6 to 24 hrs by hematoxylin and eosin staining-based optical microscopy; type: functional, organism-based; summary of the method: as §2
[14] = tested on: Mus musculus; assay: Antiinflammatory activity in C57BL/6 mouse assessed as inhibition of zymosan-induced neutrophils recruitment in synovial cavity at 0.7 to 70 mg/kg, po administered 1 hr prior to zymosan challenge measured after 6 to 24 hrs by Grunwald-Giemsa-stained cytospin smear; type: functional, organism-based; summary of the method: as §3
[15] = tested on: Neutrophil; assay: Antiinflammatory activity in C57BL/6 mouse neutrophils assessed as inhibition of CXCL1/KC-induced neutrophil chemotaxis at 0.1 to 1 uM preincubated for 1 hr followed by CXCL1/KC-induction measured after 1 hr by Wright-Giemsa staining-based light microscopic method; type: functional, cell-based
Summary of the method: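 Bone marrow neutrophils from C57BL/6 femurs, purified on a 65%/72% Percoll gradient (~85−90% purity). 10^5 cells preincubated 1 h with compound or medium, then placed in a 48-well Boyden chamber over CXCL-1/KC (250 nM) across a 5 μm polycarbonate filter, 60 min at 37 °C, 5% CO2. Filter Wright-Giemsa stained; migrated cells counted in 15 fields; quadruplicate wells.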

[16] = tested on: Mus musculus; assay: Antiinflammatory activity in C57BL/6 mouse assessed as inhibition of zymosan-induced total leukocyte recruitment in synovial cavity at 0.7 to 70 mg/kg, po administered 1 hr prior to zymosan challenge measured after 6 to 24 hrs by particle counting method; type: functional, organism-based; summary of the method: as §3
[17] = tested on: Mus musculus; assay: Antiinflammatory activity in C57BL/6 mouse assessed as inhibition of zymosan-induced total leukocyte accumulation in articular cavity at 7 mg/kg, po administered 1 hr prior to zymosan challenge measured at 24 hrs; type: functional, organism-based; summary of the method: as §3

COC(=O)c1cc(O)c(O)c(O)c1 [GALLIC ACID METHYL ESTER]
viability at 20 h, up to 100 µM [1]: ≥ 95%
inhibition [2]: Active
inhibition [3]: Active
inhibition [4]: Active
inhibition [5]: Active
inhibition [6]: Active
inhibition [7]: Active
inhibition in vivo at 7 mg/kg [8]: 49%
inhibition in vivo at 7 mg/kg [9]: 24%
inhibition [10]: Active
inhibition [11]: Active
inhibition [12]: Active
inhibition [13]: Active
inhibition [14]: Active
inhibition [15]: Active
inhibition [16]: Active
inhibition [17]: Active
